Measured values from ChEMBL document CHEMBL3272092, “Synthesis and antihypertensive activity of 5-thio-2-pyridinecarboxylic acid derivatives” (J Med Chem, 1978).
Active and inactive are the calls of the source. The rule behind the calls is not given here.

Assays:
[1] = test system: Rattus norvegicus; assay: Antihypertensive activity in spontaneous hypertensive rat model assessed as decrease in blood pressure at 100 mg/kg, po administered for 2 to 4 days measured on day 2 to day 4; format: functional
In short: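 SHR, 4–6 per drug, were dosed daily by gavage for 2 or 4 consecutive days in 3% cornstarch, 5% PEG-400 and 1 drop Tween 80 per mL. After 1 h acclimation, systolic pressure was read by tail-cuff (inflated to 250 mmHg, then lowered; pulse reemergence), at least three readings, at 1, 2, 3 and 24 h post-dose. The peak fall is scored: +, <20 mm up to >80 mm.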

[2] = test system: Rattus norvegicus; assay: Antihypertensive activity in spontaneous hypertensive rat model assessed as decrease in blood pressure at 30 mg/kg, po administered for 2 to 4 days measured on day 2 to day 4; format: functional
[3] = test system: Rattus norvegicus; assay: Toxicity in spontaneous hypertensive rat model at 100 mg/kg, po administered for 2 to 4 days; format: organism-based; set-up: dose 100 mg/kg, route oral; details: in vivo
[4] = test system: Canis familiaris; assay: Antihypertensive activity in unanesthetized renal hypertensive Mongrel dog model assessed as change in mean blood pressure at 60 mg/kg, po qd measured on day 1; format: functional, Canis lupus familiaris
In short: (§1)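 Conscious renal hypertensive dogs. Blood pressure recorded through a hypodermic needle and tubing to a pressure transducer; heart rate counted by hand. Solid drug given orally once daily in gelatin capsule. Pressures read at 1.5, 3, 6 and 24 h after each dose; maximum changes in pressure and heart rate over each daily session reported.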

[5] = test system: Canis familiaris; assay: Antihypertensive activity in unanesthetized renal hypertensive Mongrel dog model assessed as change in mean blood pressure at 60 mg/kg, po qd measured on day 2; format: functional, Canis lupus familiaris; in short: as §1
[6] = test system: Canis familiaris; assay: Antihypertensive activity in unanesthetized renal hypertensive Mongrel dog model assessed as change in mean blood pressure at 60 mg/kg, po qd measured on day 3; format: functional, Canis lupus familiaris; in short: as §1
[7] = test system: Canis familiaris; assay: Toxicity in unanesthetized renal hypertensive Mongrel dog model assessed as change in heart rate at 60 mg/kg, po qd measured on day 1; format: organism-based, Canis lupus familiaris; set-up: dose 60 mg/kg, route oral; details: in vivo; in short: as §1
[8] = test system: Canis familiaris; assay: Toxicity in unanesthetized renal hypertensive Mongrel dog model assessed as change in heart rate at 60 mg/kg, po qd measured on day 2; format: organism-based, Canis lupus familiaris; set-up: dose 60 mg/kg, route oral; details: in vivo; in short: as §1
[9] = test system: Canis familiaris; assay: Toxicity in unanesthetized renal hypertensive Mongrel dog model assessed as change in heart rate at 60 mg/kg, po qd measured on day 3; format: organism-based, Canis lupus familiaris; set-up: dose 60 mg/kg, route oral; details: in vivo; in short: as §1
[10] = test system: Squirrel monkey; assay: Antihypertensive activity in normotensive squirrel monkey model assessed as decrease in systolic blood pressure at 30 mg/kg, po qd measured on day 1 by sphygmomanometry; format: functional, Saimiri sciureus, Artery
In short: (§2)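 Squirrel monkeys of either sex restrained in primate chairs, tails warmed by infrared lamp. Systolic pressure taken indirectly by tail-base occlusion cuff with pulse transducer; heart rate counted by hand from the pressure trace. Daily gavage of a suspension in 3% cornstarch, 5% PEG-400 and 1 drop Tween 80 per 10 mL. Read at 1.5, 3, 5 and 24 h; peak change per dose; paired t test.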

[11] = test system: Squirrel monkey; assay: Antihypertensive activity in normotensive squirrel monkey model assessed as decrease in systolic blood pressure at 100 mg/kg, po qd measured on day 2 by sphygmomanometry; format: functional, Saimiri sciureus, Artery
In short: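 Restrained squirrel monkeys of either sex with tails warmed by infrared lamp. Systolic pressure was measured indirectly with a tail-base occlusion cuff and pulse transducer. Doses were given daily by gavage as a suspension in 3% cornstarch, 5% PEG-400 and 1 drop Tween 80 per 10 mL. Readings were taken 1.5, 3, 5 and 24 h post-dose. Values are the peak change after each dose, analysed by paired t test.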

[12] = test system: Squirrel monkey; assay: Toxicity in normotensive squirrel monkey model assessed as change in heart rate at 30 mg/kg, po qd measured on day 1; format: organism-based, Saimiri sciureus; set-up: dose 30 mg/kg, route oral; details: in vivo; in short: as §2
[13] = test system: Squirrel monkey; assay: Toxicity in normotensive squirrel monkey model assessed as change in heart rate at 100 mg/kg, po qd measured on day 2; format: organism-based, Saimiri sciureus; set-up: dose 100 mg/kg, route oral; details: in vivo
In short: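 Heart rate in restrained, tail-warmed squirrel monkeys was counted manually from the tail-cuff pressure record. Daily gavage used a suspension in 3% cornstarch, 5% PEG-400 and 1 drop Tween 80 per 10 mL. Monitoring was at 1.5, 3, 5 and 24 h after each dose, and the peak change per administration is reported. Paired t test.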

[14] = test system: Canis familiaris; assay: Toxicity in unanesthetized renal hypertensive Mongrel dog model assessed as emesis at 60 mg/kg, po qd measured on day 1 to 4; format: organism-based, Canis lupus familiaris; set-up: dose 60 mg/kg, route oral; details: in vivo
[15] = test system: Squirrel monkey; assay: Toxicity in normotensive squirrel monkey model assessed as emesis at 30 mg/kg, po qd measured on day 1; format: organism-based, Saimiri sciureus; set-up: dose 30 mg/kg, route oral; details: in vivo
[16] = test system: Squirrel monkey; assay: Toxicity in normotensive squirrel monkey model assessed as emesis at 100 mg/kg, po qd measured on day 2; format: organism-based, Saimiri sciureus; set-up: dose 100 mg/kg, route oral; details: in vivo
[17] = test system: Rattus norvegicus; assay: Toxicity in spontaneous hypertensive rat model assessed as effect on heart rate at 100 mg/kg, po administered for 2 to 4 days; format: organism-based; set-up: dose 100 mg/kg, route oral; details: in vivo
In short: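 Heart rate in SHR was counted from tail-cuff pressure pulses after 1 h acclimation. Rats (4–6 per drug) were gavaged daily for 2 or 4 days at 100 mg/kg (sometimes 200 mg/kg) in 3% cornstarch, 5% PEG-400 and 1 drop Tween 80 per mL. Recordings were at 1, 2, 3 and 24 h after each dose.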

SMILES	Activity [1]	other results
Cc1cccc(CSc2ccc(C(=O)O)nc2)c1	<20 mmHg	–
O=C([O-])c1ccc(SCc2c(Cl)cccc2Cl)cn1.[Na+]	<20 mmHg	–
O=C(O)c1ccc(SCc2ccc(Cl)cc2)cn1	>40 mmHg	–
COc1ccc(C[S+]([O-])c2ccc(C(=O)O)nc2)cc1 (stereo not drawn)	>20 mmHg	–
O=C(O)c1ccc(SCc2cccc(F)c2)cn1	>20 mmHg	–
CC(c1cccc(C(F)(F)F)c1)[S+]([O-])c1ccc(C(=O)O)nc1 (stereo not drawn)	>20 mmHg	–
N#Cc1cccc(CSc2ccc(C(=O)[O-])nc2)c1.[Na+]	>20 mmHg	–
O=C([O-])c1ccc(Sc2ccc(Cl)cc2)cn1.[Na+]	–	Activity [2]: <20 mmHg; Activity [3]: Toxic
Cc1ccc(CSc2ccc(C(=O)[O-])nc2)cc1.[Na+]	<20 mmHg	–
COc1cccc(C[S+]([O-])c2ccc(C(=O)O)nc2)c1 (stereo not drawn)	<20 mmHg	–
O=C(O)c1ccc(SCc2ccccc2)cn1	>40 mmHg	–
O=C([O-])c1ccc(S(=O)(=O)Cc2cccc(C(F)(F)F)c2)cn1.[Na+]	<20 mmHg	–
CCCCc1ccc(C(=O)O)nc1 [FUSARIC ACID]	>60 mmHg	Activity [4]: -50 mmHg; Activity [5]: -45 mmHg; Activity [6]: -30 mmHg; Activity [7]: 32 bpm; Activity [8]: 35 bpm; Activity [9]: 33 bpm; Activity [10]: -28 mmHg; Activity [11]: -53 mmHg; Activity [12]: -20 bpm; Activity [13]: 10 bpm; Activity [14]: Toxic; Activity [15]: Non-toxic; Activity [16]: Non-toxic
O=C([O-])c1ccc(SCc2ccc(Cl)c(Cl)c2)cn1.[Na+]	<20 mmHg	–
CCCCS(=O)(=O)c1ccc(C(=O)O)nc1	inactive	–
CCCCSc1ccc(C(=O)O)nc1	>20 mmHg	Activity [17]: Non-toxic
O=C(O)c1ccc(SCCCc2ccccc2)cn1	>20 mmHg	–
COc1ccc(CSc2ccc(C(=O)[O-])nc2)cc1.[Na+]	<20 mmHg	–
